# Source: ChEMBL document CHEMBL1140002, “Synthesis and biological evaluation of (R)-N-(diarylmethylthio/sulfinyl)ethyl/propyl-piperidine-3-carboxylic acid hydrochlorides as novel GABA uptake inhibitors” (Bioorg Med Chem Lett, 2007)
# Where a name gives a salt, the structure may show the parent alone.
# Target: Sodium- and chloride-dependent GABA transporter 1 (Mus musculus, UniProt P31648)
# Test: Inhibition of [3H]GABA uptake at mouse GAT1 expressed in D8 cells
# Format: cell-based
# Procedure, shortened: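 D8 cells in RPMI1640 with 10% FBS grown to near confluence (~60,000 cells/well), rinsed with PBS, pre-incubated 10 min at rt in HBSS. Stopped by aspirating HBSS, three rapid cold PBS washes, cells solubilized in 2 N NaOH; uptake quantified by liquid scintillation counting.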
row,Structure (SMILES),IC50 [µM]
1,Cc1ccc(C(SCCCN2CCC[C@@H](C(=O)O)C2)c2ccc(C)cc2)cc1,15.8
2,COc1ccc(C(SCCCN2CCC[C@@H](C(=O)O)C2)c2ccc(OC)cc2)cc1,120
3,COc1ccc(C(c2ccc(OC)cc2)[S+]([O-])CCN2CCC[C@@H](C(=O)O)C2)cc1 (stereo partly drawn),589
4,Cc1ccccc1C(c1cccc(C)c1C)[S+]([O-])CCN1CCC[C@@H](C(=O)O)C1 (stereo partly drawn),105
5,O=C(O)[C@@H]1CCCN(CCSC(c2ccccc2)c2ccccc2)C1,1600
6,COc1ccc(C(SCCN2CCC[C@@H](C(=O)O)C2)c2ccc(OC)cc2)cc1,4800
7,Cc1ccccc1C(SCCN1CCC[C@@H](C(=O)O)C1)c1cccc(C)c1C (stereo partly drawn),2130
8,O=C(O)[C@@H]1CCCN(CCCSC(c2ccccc2)c2ccccc2)C1,11.6
9,O=C(O)[C@@H]1CCCN(CC[S+]([O-])C(c2ccccc2)c2ccccc2)C1 (stereo partly drawn),0.92
10,Cc1ccc(C(SCCN2CCC[C@@H](C(=O)O)C2)c2ccc(C)cc2)cc1,240
11,Cc1ccccc1C(SCCCN1CCC[C@@H](C(=O)O)C1)c1cccc(C)c1C (stereo partly drawn),16.9
12,Cc1ccc(C(c2ccc(C)cc2)[S+]([O-])CCN2CCC[C@@H](C(=O)O)C2)cc1 (stereo partly drawn),1.18
13,Cc1ccsc1C(=CCCN1CCC[C@@H](C(=O)O)C1)c1sccc1C [TIAGABINE HYDROCHLORIDE],0.08
